pEC50: −log10 of the molar value.
Legend:
[1] = biological target: T1, PXR (NR1I2) (Homo sapiens, UniProt O75469); test: Transactivation of PXR in human HepG2 cells relative to rifampicin; assay type: ADME, cell-based; conditions: read-out: %max
T1 sequence (O75469 whole entry): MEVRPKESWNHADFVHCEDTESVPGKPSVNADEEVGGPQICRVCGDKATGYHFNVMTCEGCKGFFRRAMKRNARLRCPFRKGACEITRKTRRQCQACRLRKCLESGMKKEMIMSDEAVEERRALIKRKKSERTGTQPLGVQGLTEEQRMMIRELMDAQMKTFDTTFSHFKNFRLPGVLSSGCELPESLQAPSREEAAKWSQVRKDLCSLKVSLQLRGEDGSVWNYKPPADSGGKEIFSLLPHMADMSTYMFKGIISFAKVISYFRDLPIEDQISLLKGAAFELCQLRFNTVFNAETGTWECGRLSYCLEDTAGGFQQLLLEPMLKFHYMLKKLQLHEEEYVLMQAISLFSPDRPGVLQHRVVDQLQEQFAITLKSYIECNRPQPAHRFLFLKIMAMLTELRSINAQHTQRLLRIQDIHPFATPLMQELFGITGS

[2] = biological target: T2, Nuclear receptor subfamily 1 group I member 2 (Homo sapiens, UniProt O75469); test: Transactivation of PXR in human HepG2 cells; assay type: ADME, cell-based
T2 sequence (O75469 whole entry): T1 sequence (O75469 whole entry)

[3] = biological target: T3, Oxysterols receptor LXR-alpha (Homo sapiens, UniProt Q13133); test: Agonist activity at LXRalpha (unknown origin) expressed in African green monkey CV1 cells; assay type: cell-based
T3 sequence (Q13133 whole entry): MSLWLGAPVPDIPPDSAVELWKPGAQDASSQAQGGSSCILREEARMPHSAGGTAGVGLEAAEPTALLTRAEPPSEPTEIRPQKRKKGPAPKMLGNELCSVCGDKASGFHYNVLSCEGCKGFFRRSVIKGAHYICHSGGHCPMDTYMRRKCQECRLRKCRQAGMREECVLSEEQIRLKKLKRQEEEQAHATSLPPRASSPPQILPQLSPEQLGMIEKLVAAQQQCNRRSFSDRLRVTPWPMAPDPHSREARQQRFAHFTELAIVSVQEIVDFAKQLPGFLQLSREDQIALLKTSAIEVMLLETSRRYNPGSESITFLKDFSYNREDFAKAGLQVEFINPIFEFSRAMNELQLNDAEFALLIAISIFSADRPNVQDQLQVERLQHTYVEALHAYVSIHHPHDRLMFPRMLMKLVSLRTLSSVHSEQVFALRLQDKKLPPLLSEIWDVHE

[4] = biological target: T4, Oxysterols receptor LXR-beta (Homo sapiens, UniProt P55055); test: Agonist activity at LXRbeta (unknown origin) expressed in African green monkey CV1 cells; assay type: cell-based
T4 sequence (P55055 whole entry): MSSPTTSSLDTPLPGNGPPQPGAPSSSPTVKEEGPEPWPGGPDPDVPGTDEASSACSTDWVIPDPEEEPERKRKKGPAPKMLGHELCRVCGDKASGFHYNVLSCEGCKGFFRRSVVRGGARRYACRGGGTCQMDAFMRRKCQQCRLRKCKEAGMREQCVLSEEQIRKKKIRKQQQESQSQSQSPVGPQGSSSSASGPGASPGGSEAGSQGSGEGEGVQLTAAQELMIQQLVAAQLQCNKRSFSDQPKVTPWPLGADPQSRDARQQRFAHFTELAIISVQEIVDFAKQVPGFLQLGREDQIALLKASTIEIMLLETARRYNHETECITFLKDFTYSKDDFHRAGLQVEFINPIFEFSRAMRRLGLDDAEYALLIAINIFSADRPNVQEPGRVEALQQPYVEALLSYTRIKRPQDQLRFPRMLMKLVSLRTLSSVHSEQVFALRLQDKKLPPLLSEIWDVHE

[5] = Stability in mouse liver microsomes assessed as parent compound remaining after 10 mins; assay type: ADME, Microsome; conditions: read-out: Stability
Procedure, shortened: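 Rough stability screen: compound incubated with mouse liver microsomes for 10 min, reported as percentage of parent remaining.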

[6] = Protein binding in mouse plasma assessed as unbound fraction; assay type: ADME, cell-free
[7] = Protein binding in human plasma assessed as unbound fraction; assay type: ADME, cell-free
[8] = Permeability in human Caco2 cells; assay type: ADME, cell-based; conditions: Caco-2, read-out: permeability
Procedure, shortened: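 Caco-2 monolayer permeability, reported as permeation coefficient in nm/s; an efflux ratio was also determined.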

[9] = biological target: T5, Oxysterols receptor LXR-alpha (Homo sapiens) (UniProt Q13133); test: Agonist activity at LXRalpha (unknown origin) expressed in African green monkey CV1 cells relative to T0901317; assay type: cell-based
T5 sequence (whole entry): T3 sequence (Q13133 whole entry)

[10] = biological target: T6, Oxysterols receptor LXR-beta (Homo sapiens) (UniProt P55055); test: Agonist activity at LXRbeta (unknown origin) expressed in African green monkey CV1 cells relative to T0901317; assay type: cell-based
T6 sequence (whole entry): T4 sequence (P55055 whole entry)

SMILES	Emax [1]	pEC50 [2]	pEC50 [3]	pEC50 [4]	remaining at 10 min [5]	fraction unbound [6]	fraction unbound [7]	Papp [8]	%max [9]	%max [10]
O=S(=O)(c1ccc(F)cc1)C1(c2ccc(C(F)(C(F)(F)F)C(F)(F)F)cc2)CCCC1	130%	6.00								
CCC(O)(c1ccc(C2(S(=O)(=O)c3ccc(F)cc3)CCCC2)cc1)C(F)(F)F (racemic)	110%	7.32								
O=S(=O)(c1ccc(F)cc1)C1(c2ccc(C(O)(C(F)(F)F)C(F)(F)F)cc2)CCCC1	110%	8.00								
O=S(=O)(c1ccc(F)cc1)[C@]1(c2ccc(C(O)(C(F)(F)F)C(F)(F)F)cc2)CCNC1	110%	6.28	< 5.12	< 5.12						
CCNC(=O)N1CCC(c2ccc(C(O)(C(F)(F)F)C(F)(F)F)cc2)(S(=O)(=O)c2ccc(F)cc2)C1 (racemic)			< 5.12	< 5.12						
CS(=O)(=O)N1CCC(C(=O)N2CC[C@](c3ccc(C(O)(C(F)(F)F)C(F)(F)F)cc3)(S(=O)(=O)c3ccc(F)cc3)C2)CC1	89%	< 5.61	< 5.12	< 5.12						
CC(O)(c1ccc(C2(S(=O)(=O)c3ccc(F)cc3)CCCC2)cc1)C(F)(F)F (racemic)	110%	6.62								
O=S(=O)(c1ccc(F)cc1)C1(c2ccc(C(Cl)(C(F)(F)F)C(F)(F)F)cc2)CCCC1	110%	6.64								
CC(=O)N1CCN(C(=O)N2CC[C@](c3ccc(C(O)(C(F)(F)F)C(F)(F)F)cc3)(S(=O)(=O)c3ccc(F)cc3)C2)CC1			< 5.12	< 5.12						
NC(c1ccc(C2(S(=O)(=O)c3ccc(F)cc3)CCCC2)cc1)(C(F)(F)F)C(F)(F)F	120%	6.56								
CC(=O)N1CCC(c2ccc(C(O)(C(F)(F)F)C(F)(F)F)cc2)(S(=O)(=O)c2ccc(F)cc2)C1 (racemic)	100%	6.32	< 5.12	< 5.12						
CC(=O)N1CCN(C(=O)N2CC[C@@](c3ccc(C(O)(C(F)(F)F)C(F)(F)F)cc3)(S(=O)(=O)c3ccc(F)cc3)C2)CC1			< 5.12	< 5.12						
CC(=O)N1CCN(C(=O)N2CC[C@](c3ccc(C(F)(C(F)(F)F)C(F)(F)F)cc3)(S(=O)(=O)c3ccc(F)cc3)C2)CC1	10%		< 5.12	< 5.12	68%					
O=S(=O)(c1ccc(F)cc1)[C@@]1(c2ccc(C(O)(C(F)(F)F)C(F)(F)F)cc2)CCNC1	110%	6.36	5.53	< 5.12					58%	
O=C(C1CCCC1)N1CCC(c2ccc(C(O)(C(F)(F)F)C(F)(F)F)cc2)(S(=O)(=O)c2ccc(F)cc2)C1 (racemic)	99%	6.10	< 5.12	< 5.12						
CC(c1ccc(C2(S(=O)(=O)c3ccc(F)cc3)CCCC2)cc1)(C(F)(F)F)C(F)(F)F	140%	6.12								
COC(=O)N1CCC(c2ccc(C(O)(C(F)(F)F)C(F)(F)F)cc2)(S(=O)(=O)c2ccc(F)cc2)C1 (racemic)			6.39	5.72					62%	39%
CC(=O)N1CCC(C(=O)N2CC[C@](c3ccc(C(O)(C(F)(F)F)C(F)(F)F)cc3)(S(=O)(=O)c3ccc(F)cc3)C2)CC1			< 5.12	< 5.12						
CS(=O)(=O)N1CCC(C(=O)N2CC[C@](c3ccc(C(F)(C(F)(F)F)C(F)(F)F)cc3)(S(=O)(=O)c3ccc(F)cc3)C2)CC1	2%	< 4.30	< 5.12	< 5.12	69%					

Next, values leading:

Emax [1]	pEC50 [2]	pEC50 [3]	pEC50 [4]	remaining at 10 min [5]	fraction unbound [6]	fraction unbound [7]	Papp [8]	%max [9]	%max [10]	SMILES
23%	< 4.34	< 5.12	< 5.12	88%						O=C(O)C1CCN(C(=O)N2CC[C@](c3ccc(C(F)(C(F)(F)F)C(F)(F)F)cc3)(S(=O)(=O)c3ccc(F)cc3)C2)CC1
3%	< 4.30	< 5.12	< 5.12	100%						CCc1ccc(S(=O)(=O)[C@@]2(c3ccc(C(F)(C(F)(F)F)C(F)(F)F)cc3)CCN(C(=O)[C@H]3CC[C@H](C(=O)O)CC3)C2)cc1
9%	< 4.30	< 5.12	< 5.12	73%						CCc1cc(S(=O)(=O)[C@@]2(c3ccc(C(F)(C(F)(F)F)C(F)(F)F)cc3)CCN(C(=O)[C@H]3CC[C@H](C(=O)O)CC3)C2)ccc1F
7%		< 5.12	< 5.12							CC(=O)N1CCC(C(=O)N2CC[C@](c3ccc(C(F)(C(F)(F)F)C(F)(F)F)cc3)(S(=O)(=O)c3ccc(F)cc3)C2)CC1
22%	5.19	< 5.12	< 5.12	100%						O=C(O)[C@H]1CC[C@H](C(=O)N2CC[C@](c3ccc(C(F)(C(F)(F)F)C(F)(F)F)cc3)(S(=O)(=O)c3ccc(Cl)cc3)C2)CC1
29%	4.90	< 5.12	< 5.12	85%	0.026	0.013				Cc1ccc(S(=O)(=O)[C@@]2(c3ccc(C(F)(C(F)(F)F)C(F)(F)F)cc3)CCN(C(=O)[C@H]3CC[C@H](C(=O)O)CC3)C2)cc1
10%	< 4.30	< 5.12	< 5.12	96%						O=C(O)[C@H]1CC[C@H](C(=O)N2CC[C@](c3ccc(C(F)(C(F)(F)F)C(F)(F)F)cc3)(S(=O)(=O)c3ccccc3)C2)CC1
40%	< 4.64	< 5.12	< 5.12	84%	0.029	0.017				Cc1cc(S(=O)(=O)[C@@]2(c3ccc(C(F)(C(F)(F)F)C(F)(F)F)cc3)CCN(C(=O)[C@H]3CC[C@H](C(=O)O)CC3)C2)ccc1F
11%	< 4.30	< 5.43	< 5.12				< 1.5 ×10⁻⁶ cm/s			O=C(O)[C@H]1CC[C@H](C(=O)N2CC[C@](c3ccc(C(O)(C(F)(F)F)C(F)(F)F)cc3)(S(=O)(=O)c3ccc(F)cc3)C2)CC1
		< 5.12	< 5.12							O=C(O)[C@H]1CC[C@@H](C(=O)N2CC[C@](c3ccc(C(F)(C(F)(F)F)C(F)(F)F)cc3)(S(=O)(=O)c3ccc(F)cc3)C2)CC1
12%	< 4.30	< 5.12	< 5.12	98%						COc1ccc(S(=O)(=O)[C@@]2(c3ccc(C(F)(C(F)(F)F)C(F)(F)F)cc3)CCN(C(=O)[C@H]3CC[C@H](C(=O)O)CC3)C2)cc1
9%	< 4.30	< 5.12	< 5.12	74%						O=C(O)[C@H]1CC[C@H](C(=O)N2CC[C@](c3ccc(C(F)(C(F)(F)F)C(F)(F)F)cc3)(S(=O)(=O)c3ccc(F)c(C4CC4)c3)C2)CC1
